# Compound activity (PubChem)
# hERG protect: compounds protecting human hERG from proarrhythmic drug block; Q12809; activation (rescue from dofetilide block), less the hit threshold, % at 10 µM; CHO-hERG, FluxOR thallium flux, dofetilide IC70 present; hit rate 0.51% among 310,000;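 active means activation above the mean of controls blocked by dofetilide plus 5 SD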;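 further: thallium influx through hERG after potassium depolarization seen as dye fluorescence rise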
# KCNQ1 inh: inhibitors of human KCNQ1 potassium channel; B-score at 10 µM; CHO-K1 KCNQ1, FluxOR thallium flux fluorescence; stronger effect = higher value; AID 2642; hit rate 1.3% among 310,000;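 active means compounds whose thallium flux B-score, printed positive for inhibition, exceeds three library SD while starting fluorescence stays within three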;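 further: channel opened by potassium depolarization with thallium stimulus after 20 min compound exposure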
# KCNQ1 pot: potentiates or activates the human KCNQ1 potassium channel; P51787; CHO-K1 KCNQ1, thallium flux FluxOR fluorescence; stronger effect = higher value; B-score at 10 µM; hit rate 0.35% among 310,000; AID 2648;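 active means fluorescence ratio B-score, a plate-corrected score, at least three library SD, with initial intensity B-score within 5 SD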
#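 assay system = KCNQ1-transfected CHO-K1 cells | medium = assay buffer with matched DMSO | probe or stimulus = depolarizing K+/Tl+ stimulus, K2SO4 and Tl2SO4 each 12.5 mM in 5x stock | dosing = single dose | incubation = dye 90 min, compound 20 min, room temperature | detection = kinetic FluxOR fluorescence, 10 s baseline plus 110 s post-stimulus | evaluation = ratio B score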
# KCC2 mod: KCC2 (human) Cl- transport modulation; Q9H2X9; KCC2 cells, thallium flux FluoZin-2 fluorescence; B-score of Tl+ flux slope (higher = more flux/activation; lower = inhibition) at 10 µM; hit rate 2.2% among 190,000;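 active means thallium flux slope and its plate-corrected score both differing from the plate sample mean at a set confidence after two filtering rounds, in either direction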;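 further: slope of fluorescence scaled to starting intensity during 10 to 20 s after thallium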
# Target sequence (Q9H2X9 whole entry, looked up): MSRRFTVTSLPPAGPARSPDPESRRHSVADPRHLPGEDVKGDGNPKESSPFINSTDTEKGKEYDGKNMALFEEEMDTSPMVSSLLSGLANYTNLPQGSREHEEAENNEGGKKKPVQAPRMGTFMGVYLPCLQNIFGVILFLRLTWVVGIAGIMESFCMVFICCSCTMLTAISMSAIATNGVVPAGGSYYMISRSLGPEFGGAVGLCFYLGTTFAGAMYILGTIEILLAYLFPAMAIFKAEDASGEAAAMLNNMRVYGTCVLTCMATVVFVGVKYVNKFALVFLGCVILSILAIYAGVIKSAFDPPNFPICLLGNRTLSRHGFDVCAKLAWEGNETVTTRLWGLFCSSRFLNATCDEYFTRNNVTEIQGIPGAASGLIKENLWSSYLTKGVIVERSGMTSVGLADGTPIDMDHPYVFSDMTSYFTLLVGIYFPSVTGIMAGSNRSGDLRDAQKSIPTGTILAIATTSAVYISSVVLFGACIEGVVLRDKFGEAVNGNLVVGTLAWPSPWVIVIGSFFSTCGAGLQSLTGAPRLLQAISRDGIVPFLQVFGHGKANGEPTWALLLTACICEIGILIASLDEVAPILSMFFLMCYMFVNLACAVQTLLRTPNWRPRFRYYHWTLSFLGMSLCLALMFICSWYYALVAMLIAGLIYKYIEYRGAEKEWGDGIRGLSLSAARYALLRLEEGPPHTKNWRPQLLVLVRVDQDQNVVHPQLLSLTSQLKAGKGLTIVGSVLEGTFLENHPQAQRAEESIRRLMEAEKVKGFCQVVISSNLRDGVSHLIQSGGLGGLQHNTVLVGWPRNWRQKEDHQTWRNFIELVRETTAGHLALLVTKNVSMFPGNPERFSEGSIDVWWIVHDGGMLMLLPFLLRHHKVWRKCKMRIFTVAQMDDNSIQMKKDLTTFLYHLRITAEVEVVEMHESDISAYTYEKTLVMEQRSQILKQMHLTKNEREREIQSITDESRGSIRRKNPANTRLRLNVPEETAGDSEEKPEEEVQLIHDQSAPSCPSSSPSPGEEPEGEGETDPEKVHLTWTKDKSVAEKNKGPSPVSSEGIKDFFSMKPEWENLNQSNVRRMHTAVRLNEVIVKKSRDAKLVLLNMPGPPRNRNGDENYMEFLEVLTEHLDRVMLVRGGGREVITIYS
# KCNK3 inh: human KCNK3 channel inhibition, primary screen; AID 602410; hit rate 0.84% among 340,000; O14649; B-score at 10 µM; CHO-KCNK3 thallium flux, FluxOR fluorescence; stronger effect = lower value;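 active means B-score under library mean minus 4 SD, starting fluorescence ratio at most library mean plus 5 SD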;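 further: more negative B-score means stronger inhibition of thallium flux through KCNK3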
# KCNK9 inh: human KCNK9 channel inhibition | AID 488922 | HEK293 KCNK9, FluxOR thallium flux fluorescence; stronger effect = lower value | hit rate 1.2% among 310,000 | B-score at 10 µM;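 active means ratio B-score over 3 SD below the library mean, with starting fluorescence within 5 SD of its mean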;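 further: negative B-score means less thallium flux so channel inhibition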
# KCNK9 block conf: human KCNK9 inhibitor confirmation. shares compounds with KCNK9 inh. HEK293 KCNK9 cells, FluxOR thallium flux fluorescence. inhibition, % at 10 µM. hit rate 43% among 4,900;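 active means thallium signal inhibited by more than 5 SD of the compound-free buffer control wells, on both duplicate plates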;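 further: 0% = assay buffer control wells without compound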
# Kir21 sel: tests whether KCNK9 modulators also affect mouse Kir2.1. shares compounds with KCNK9 inh. inhibition, % at 10 µM. Kir2.1 cells, FluxOR thallium flux fluorescence. AID 492993. hit rate 4% among 4,900;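 active means thallium signal drop more than 5 SD beyond the mean of the no-compound control wells, seen in both duplicate plates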;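 further: signal is fluorescence rise after thallium addition divided by baseline fluorescence; plate controls were assay buffer only for no effect and full block by chlorpromazine control for full effect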
# KCNK9 uninduced: non-induced cell nonspecific activity of KCNK9 modulators; shares compounds with KCNK9 inh; non-induced KCNK9-HEK293, FluxOR thallium flux; inhibition, % at 10 µM; hit rate 40% among 4,900; AID 492997;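 active means thallium signal drop beyond 5 SD of the untreated control mean, on both duplicate plates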;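 further: plate controls were buffer only IC0 wells for no effect and SID17386958 at its maximal inhibitory level for full effect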
# The depositor's hits bear a star; i = inactive; / = not tested or not shown; ! = a repeat was not active. Shown are actives, neighbours in structure and some others; about 4.1% of the full set was active somewhere.
SMILES,hERG protect,KCNQ1 inh,KCNQ1 pot,KCC2 mod,KCNK3 inh,KCNK9 inh,KCNK9 block conf,Kir21 sel,KCNK9 uninduced
C[C@H](CO)N1C[C@H](C)[C@@H](CN(C)Cc2ccc(Cl)c(Cl)c2)Oc2c(NS(=O)(=O)c3cn(C)cn3)cccc2C1=O,/,/,/,/,i,/,/,/,/
Cc1ccc(S(=O)(=O)Nc2cc(C)cn(Cc3ccc(F)cc3)c2=O)cc1,-12.5,i,i,/,i,i,/,/,/
COc1ccc(C(=O)C(C)OC(=O)CNC(=O)c2ccco2)cc1 (centres undefined),/,/,/,/,i,/,/,/,/
NC(=S)N/N=C\c1c2ccccc2cc2ccccc12,/,/,/,1.24,i,/,/,/,/
CN[C@H]1CC[C@@H](c2ccc(Cl)c(Cl)c2)c2ccccc21,/,i,i,-1.35,i,-8.56*!,34.0%*,i,/
O=S(=O)(NC1CC1)c1ccc(Br)cc1N1CCC[C@H]1CO,/,/,/,/,i,/,/,/,/
CCCCCCCCC/C(=N\O)c1ccccn1,-7.0,7*,i,0.645,i,-14.9*,41.0%*,i,49.5%*
O=C(OC1CCCC1)c1ccc(Cl)cc1Cl,/,/,/,/,i,/,/,/,/
CC1(C)C(=O)Nc2ccccc2N1C(=O)COC(=O)c1ccc(NC(N)=O)cc1,/,/,/,/,i,/,/,/,/
COc1ccc(/C=C/C(=O)NC(=S)Nc2ccc(S(=O)(=O)N=C(N)N)cc2)cc1OC,-5.2,i,i,/,i,i,/,/,/
CCc1ccc(CN2CCCC(C(=O)Nc3ccccc3-c3ccc(OC)cc3)C2)o1 (centres undefined),-11.7,i,i,/,i,-8.73*,i,i,28.0%*
OCc1nc2c(ccc3ccccc32)[nH]1,-0.5,i,i,/,i,i,/,/,/
Brc1ccc(-c2nnc(Cc3ccccc3)o2)cc1,-9.2,i,i,-2.18,i,i,/,/,/
Cc1nnsc1S(=O)c1ccccc1Cl (centres undefined),-3.7,i,i,/,i,i,/,/,/
Cc1cccc2sc(N(CCCN(C)C)C(=O)c3ccc(C(=O)c4ccccc4)cc3)nc12,-22.8,i,i,/,i,i,i,i,i
COc1ccc2ccccc2c1CN1CCN(Cc2ccccc2)CC1,-17.3,i,i,0.0338,i,i,i,i,i
Oc1cc(-c2ccccc2)c2ccccc2c1,-16.7,8*,i,-0.00534,i,-10.6*,49.0%*,i,34.5%*
Cc1ccc(NC(=O)CN(C)C(=O)c2cccc(S(=O)(=O)NCc3ccccc3)c2)cc1,-9.6,i,i,/,i,i,/,/,/
COc1cccc(NC(=O)C(Sc2nnc(Nc3ccccc3C)s2)c2ccccc2)c1 (centres undefined),-6.8,i,i,-0.125,i,-9.09*,i,i,38.5%*
Cc1cccnc1NC(=O)c1ccc(COc2ccccc2)o1,-3.9,i,i,/,i,i,/,/,/
O=P(c1ccccc1)(c1ccccc1)c1cc(Br)cc(Br)c1OCCO,-12.9,i,i,/,i,i,/,/,/
Cc1noc(NS(=O)(=O)c2ccc(NC(=O)c3ccc(Cl)c(S(=O)(=O)N(C)c4ccccc4)c3)cc2)c1C,/,/,/,/,i,/,/,/,/
CN(C)c1ccc(/C=N/NC(=O)CCCO)cc1,-7.0,i,i,0.285,i,i,/,/,/
CC1=NOC(=O)/C1=C\c1ccc(-c2ccc(Cl)cc2Cl)o1,-5.0,i,i,/,i,i,i,i,i
COC(=O)/N=C(/Cc1ccc(OC)cc1)c1ccc(OC)cc1,0.5,i,i,/,i,i,i,i,i
SMILES,hERG protect,KCNQ1 inh,KCNQ1 pot,KCC2 mod,KCNK3 inh,KCNK9 inh,KCNK9 block conf,Kir21 sel,KCNK9 uninduced
Cc1ccc(C2N(C)c3ccccc3-c3nc4ccccc4n32)o1 (centres undefined),-10.8,i,i,/,i,-11.4*,32.5%*,i,30.5%*
OC1(c2ccc(F)cc2)CSC(=Nc2cccnc2)N1Cc1ccco1 (centres undefined),-21.6,i,i,-0.176,i,i,/,/,/
Cc1ccc(OCC(=O)N2CC(C)CC(C)C2)c([N+](=O)[O-])n1 (centres undefined),/,/,/,/,i,/,/,/,/
O=C(Nc1cccc(NC(=O)c2cc([N+](=O)[O-])ccc2Cl)n1)c1cc([N+](=O)[O-])ccc1Cl,-12.4,i,i,/,-9.92*,-8.18*,i,i,25.5%*
CSc1cnn(Cc2ccccc2)c(=O)c1SCc1ccccc1,-6.2,i,i,0.697,i,i,i,40.0%*,44.0%*
CCOC(=O)Cc1csc(Nc2ccc(Cl)cc2)n1,-5.9,i,i,-0.512,i,i,/,/,/
COc1cc(S(=O)(=O)N2CCOCC2)cc(C(=O)OCC(=O)NC2CCCCC2)c1OC,/,/,/,/,i,/,/,/,/
[O-]/[N+](=N\Nc1ccc(Cl)cc1)c1ccccc1,/,/,/,/,i,/,/,/,/
CCCN(c1ccccc1F)S(=O)(=O)c1c[nH]c(C(=O)OC)c1,-5.5,i,i,/,i,i,/,/,/
Cc1nc(SCC(=O)N2CCOCC2)c2c(C)c(C)sc2n1,-4.2,i,i,/,i,i,/,/,/
O=C(c1sc2ccccc2c1Cl)N1CCN(c2ccc(F)cc2)CC1,-0.6,i,i,/,i,i,i,i,i
Nc1nonc1-n1nnc(C(=O)N/N=C/c2ccccc2Br)c1CN1CCCC1,-2.1,i,i,/,i,i,/,/,/
O=C(Cc1ccc(NC(=O)C2CCN(C(=O)C3CCCC3)CC2)cc1)Nc1ccc(C(=O)N2CCOCC2)cc1,/,/,/,/,i,/,/,/,/
COCc1cc(=O)n2[nH]c(-c3cccs3)cc2n1,-5.3,i,i,0.0401,i,i,/,/,/
CC1CCN(C(=O)C(C)c2ccc([N+](=O)[O-])cc2)CC1 (centres undefined),-7.8,i,i,-0.298,i,i,/,/,/
CCOC(=O)c1c(-c2ccccc2)c2cc(OC)ccc2n1CCCN(C)C,-5.2,i,i,/,i,i,/,/,/
